# Experimental data as given in ChEMBL document CHEMBL2346560, “Structure and function of a potent lipopolysaccharide-binding antimicrobial and anti-inflammatory peptide” (J Med Chem, 2013).
# Active and inactive are the calls of the source. The calls are words filed in the database; no cut-off is given here. Bridge positions count the residues as written; N and C are the ends. Peptide text beside a SMILES is read from it.
# Assays:
# [1] = test system: Pseudomonas aeruginosa; test: Antibacterial activity against Pseudomonas aeruginosa ATCC 27853 treated with water after 16 hrs by broth dilution method; type: functional; conditions: ATCC 27853, 16 h
# Method in brief: (§1)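 Salt sensitivity of the MIC. Peptide was tested in water, NaCl, CaCl2, MgCl2 or PBS (Na2HPO4-NaH2PO4, pH 7.4), with every salt at 150 mM. Values are means of three independent experiments, each run in duplicate.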
# [2] = test system: Escherichia coli; test: Bactericidal activity against Escherichia coli ATCC 25922 at 10 times MIC after 10 mins by colony counting assay (reference value: 58.3 CFU); type: functional
# [3] = test system: RAW264.7; test: Antiinflammatory activity in mouse RAW264.7 cells assessed as inhibition of LPS-induced NO production at 5 ug/mL after 24 hrs by spectrophotometric analysis relative to control; type: functional; conditions: RAW264.7, 24 h
# Method in brief: (§2)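 RAW 264.7 cells (1 × 10^7) in RPMI-1640 with 10% FBS and penicillin/streptomycin were treated with peptide (2.5, 5, 10, 20 µg/mL) with or without LPS (E. coli 055:B5, 100 ng/mL) for 24 h. Medium nitrite was measured with Griess reagent at A540 against a NaNO2 standard curve. Control was LPS alone. Mean ± SEM of three separate experiments.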
# [4] = test system: Escherichia coli; test: Antibacterial activity against Escherichia coli ATCC 25922 after 16 hrs by broth dilution method; type: functional; conditions: ATCC 25922, 16 h
# Method in brief: (§3)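 MIC read-out, reported in µg/mL with µM equivalents. Each value is the mean of three independent experiments, each run in duplicate.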
# [5] = test system: Staphylococcus aureus; test: Antibacterial activity against Staphylococcus aureus ATCC 2592 treated with PBS after 16 hrs by broth dilution method; type: functional; conditions: ATCC 2592, 16 h; method in brief: as §1
# [6] = test system: Candida albicans; test: Antifungal activity against Candida albicans ATCC 2002 treated with CaCl2 after 16 hrs by broth dilution method; type: functional; conditions: ATCC 2002, 16 h; method in brief: as §1
# [7] = test system: Escherichia coli; test: Antibacterial activity against Escherichia coli ATCC 25922 treated with NaCl after 16 hrs by broth dilution method; type: functional; conditions: ATCC 25922, 16 h; method in brief: as §1
# [8] = test system: Escherichia coli; test: Bactericidal activity against Escherichia coli ATCC 25922 at 10 times MIC after 5 mins by colony counting assay (reference value: 47.7 CFU); type: functional
# [9] = test system: Pseudomonas aeruginosa; test: Antibacterial activity against Pseudomonas aeruginosa ATCC 27853 treated with PBS after 16 hrs by broth dilution method; type: functional; conditions: ATCC 27853, 16 h; method in brief: as §1
# [10] = Toxicity in human RBC assessed as induction of hemolysis after 30 mins; type: cell-based; conditions: erythrocyte, 0.5 h
# Method in brief: (§4)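 Human red blood cells incubated with peptide. Hemoglobin release read as absorbance at 540 nm and expressed against 1% Triton X-100 as positive control.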
# [11] = test system: Escherichia coli; test: Bactericidal activity against Escherichia coli ATCC 25922 at MIC after 40 mins by colony counting assay (reference value: 131.7 CFU); type: functional
# [12] = test system: Escherichia coli; test: Bactericidal activity against Escherichia coli ATCC 25922 at MIC after 10 mins by colony counting assay (reference value: 58.3 CFU); type: functional
# [13] = test system: Pseudomonas aeruginosa; test: Antibacterial activity against ampicillin, benzylpencillin-resistant Pseudomonas aeruginosa 08031014 after 16 hrs by broth dilution method; type: functional; conditions: Pseudomonas aeruginosa, 08031014, 16 h; method in brief: as §3
# [14] = test system: Escherichia coli; test: Bactericidal activity against Escherichia coli ATCC 25922 at 5 times MIC after 20 mins by colony counting assay (reference value: 79.3 CFU); type: functional
# [15] = test system: RAW264.7; test: Antiinflammatory activity in mouse RAW264.7 cells assessed as inhibition of LPS-induced NO production at 20 ug/mL after 24 hrs by spectrophotometric analysis relative to control; type: functional; conditions: RAW264.7, 24 h; method in brief: as §2
# [16] = Toxicity in human RBC assessed as induction of hemolysis at 50 ug/mL after 30 mins relative to control; type: cell-based, Erythrocyte; conditions: red blood cells (RBC), read-out: Activity; method in brief: as §4
# [17] = test system: Staphylococcus aureus; test: Antibacterial activity against ampicillin, benzylpencillin-resistant Staphylococcus aureus 08A865 after 16 hrs by broth dilution method; type: functional; conditions: 08A865, 16 h; method in brief: as §3
# [18] = test system: Escherichia coli; test: Bactericidal activity against Escherichia coli ATCC 25922 at 10 times MIC after 40 mins by colony counting assay (reference value: 131.7 CFU); type: functional
# [19] = test system: Bacillus subtilis; test: Antibacterial activity against Bacillus subtilis 6633 treated with PBS after 16 hrs by broth dilution method; type: functional; conditions: Bacillus subtilis, 6633, 16 h; method in brief: as §1
# [20] = test system: Escherichia coli; test: Antibacterial activity against Escherichia coli ATCC 25922 treated with water after 16 hrs by broth dilution method; type: functional; conditions: ATCC 25922, 16 h; method in brief: as §1
# [21] = test system: Escherichia coli; test: Bactericidal activity against Escherichia coli ATCC 25922 at 5 times MIC after 60 mins by colony counting assay (reference value: 296 CFU); type: functional
# [22] = test system: Escherichia coli; test: Antibacterial activity against Escherichia coli ATCC 25922 assessed as plasma membrane rupture after 30 mins by scanning electron microscopic analysis; type: functional, organism-based
# Method in brief: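 E. coli (about 2 × 10^7 CFU/mL) was exposed to peptide at 1 × MIC, 37 °C, 30 min, beside an untreated control. Cells were pelleted, fixed in 2.5% buffered glutaraldehyde (4 °C, 2 h), post-fixed in 1% osmium tetroxide (2 h), dehydrated through graded ethanol, frozen in tert-butyl alcohol and vacuum-dried, then imaged by SEM.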
# [23] = test system: Lipopolysaccharide (LPS); test: Binding affinity to Escherichia coli 055:B5 lipopolysaccharide by NMR titration assay
# Method in brief: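 2D TOCSY NMR titration: peptide 2.5 mM in 95% H2O/TFE-d3 (6:4, v/v) with 5% D2O, pH 6.2, 25 °C, alone or with LPS from E. coli 055:B5 (2.5 mM : 1 µg and 2.5 mM : 5 µg). Readout is the ratio of amide proton peak heights, free versus LPS-bound, per residue.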
# [24] = test system: Bacillus subtilis; test: Antibacterial activity against Bacillus subtilis 6633 treated with CaCl2 after 16 hrs by broth dilution method; type: functional; conditions: Bacillus subtilis, 6633, 16 h; method in brief: as §1
# [25] = test system: Staphylococcus aureus; test: Antibacterial activity against Staphylococcus aureus ATCC 2592 treated with water after 16 hrs by broth dilution method; type: functional; conditions: ATCC 2592, 16 h; method in brief: as §1
# [26] = test system: RAW264.7; test: Antiinflammatory activity in mouse RAW264.7 cells assessed as inhibition of LPS-induced IL6 production after 24 hrs by ELISA; type: functional, cell-based
# Method in brief: (§5)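 RAW 264.7 cells (2 × 10^5) were plated and allowed to adhere. They were given peptide (2.5, 5, 10, 20 µg/mL) with or without LPS (E. coli 055:B5, 20 ng/mL) for 24 h. Supernatant TNF-α, IL-6 and MCP-1 were measured by ELISA at A450. Controls were LPS alone and untreated cells. Mean ± SEM of three separate experiments.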
# [27] = test system: RAW264.7; test: Antiinflammatory activity in mouse RAW264.7 cells assessed as inhibition of LPS-induced MCP1 production at 20 ug/mL after 24 hrs by ELISA relative to control; type: functional; conditions: RAW264.7, 24 h; method in brief: as §5
# [28] = test system: RAW264.7; test: Antiinflammatory activity in mouse RAW264.7 cells assessed as inhibition of LPS-induced JNK2 expression preincubated for 1 hr prior to LPS-challenge measured after 3 hrs by Western blotting analysis; type: functional, cell-based
# Method in brief: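 RAW 264.7 cells (1 × 10^6/well) were serum-starved in RPMI-1640 for 16 h. They were pretreated with peptide (0, 5, 10, 20 µg/mL) for 1 h, then given LPS (E. coli 055:B5, 0 or 100 ng/mL) for 3 h. Cells were washed in ice-cold PBS, and cytoplasmic or nuclear fractions were blotted for TLR4, JNK, NF-κB p65 and β-actin. Control was LPS alone.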
# [29] = test system: Bacillus subtilis; test: Antibacterial activity against Bacillus subtilis 6633 treated with water after 16 hrs by broth dilution method; type: functional; conditions: Bacillus subtilis, 6633, 16 h; method in brief: as §1
structure (smiles),measurement,setting,value
CC[C@H](C)[C@H](NC(=O)[C@H](Cc1cnc[nH]1)NC(=O)[C@H](CO)NC(=O)[C@@H](NC(=O)[C@@H](NC(=O)[C@@H](NC(=O)[C@@H](NC(=O)[C@H](CCCNC(=N)N)NC(=O)[C@H](CC(C)C)NC(=O)[C@H](CCCCN)NC(=O)[C@H](CCC(=O)O)NC(=O)[C@H](CCCCN)NC(=O)[C@H](CC(C)C)NC(=O)[C@H](CCCCN)NC(=O)[C@@H]1CSSC[C@H](NC(=O)[C@H](CCCCN)NC(=O)[C@@H](N)CCCNC(=N)N)C(=O)N[C@@H](CC(N)=O)C(=O)N[C@@H](Cc2ccccc2)C(=O)N[C@@H](CC(C)C)C(=O)N1)[C@@H](C)O)C(C)C)[C@@H](C)CC)[C@@H](C)O)C(=O)N[C@@H](CC(=O)O)C(=O)N[C@@H](CCCCN)C(=O)N[C@H](C(=O)N[C@@H](CC(C)C)C(=O)N[C@@H](CCCNC(=N)N)C(=O)N1CCC[C@H]1C(=O)N[C@@H](CCC(N)=O)C(=O)NCC(=O)O)C(C)C (H-RKCNFLCKLKEKLRTVITSHIDKVLRPQG-OH; disulfide 3-7),MIC,[1],18.8 µg/mL
same,CFU,[2],0
same,inhibition at 5 µg/mL,[3],30%
same,MIC,[4],1.37 µM
same,MIC,[5],4.69 µg/mL
same,MIC,[6],2.35 µg/mL
same,MIC,[7],2.35 µg/mL
same,CFU,[8],11.3
same,MIC,[9],9.38 µg/mL
same,Activity,[10],Dose-dependent effect
same,CFU,[11],0
same,CFU,[12],23.7
same,MIC,[13],10.9 µM
same,CFU,[14],0
same,inhibition at 20 µg/mL,[15],70%
same,"hemolysis at 0.5 h, 50 ug/mL",[16],5.5%
same,MIC,[17],2.74 µM
same,CFU,[18],0
same,MIC,[19],> 100 µg/mL
same,MIC,[20],4.69 µg/mL
same,CFU,[21],0
same,Activity,[22],Active
same,Activity,[23],Active
same,MIC,[24],75 µg/mL
same,MIC,[25],9.38 µg/mL
same,inhibition,[26],Dose-dependent effect
same,inhibition at 20 µg/mL,[27],68%
same,inhibition,[28],Dose-dependent effect
same,MIC,[29],> 100 µg/mL
